Assay results taken from PMC9671271 (ACS infectious diseases, 2022).

Experiments:
C. albicans cells [1] = assay: Propidium iodide membrane permeability assay, confocal microscopy, yeast form; type: cell-based, Candida albicans SC5314; conditions: for membrane disruption (PI leakage): 12.5 μM Hist-5, 7.5 μM PI, 5 min, RT, PPB
C. albicans cells [2] = conditions: acid form of ZQ; stated as known, no reference given; cited from earlier work
C. albicans hyphae = assay: Propidium iodide membrane permeability assay, hyphal form; type: cell-based, Candida albicans SC5314
Summary of the method: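 Colony from YPD agar (30 °C, 24 h) grown 24 h in SD+ at 30 °C, 200 rpm, then diluted to OD600 0.1 in SD+ with 12.5 mM N-acetylglucosamine and grown 24 h at 37 °C, 200 rpm. Cells pelleted and resuspended in PPB pH 7.4, then given 12.5 μM test peptide, 7.5 μM PI, ± ZnCl2 (0.5, 1, 2 eq). Confocal imaging at 5 min, RT; PI excitation 488 nm, emission 600–700 nm.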

[3] = Circular dichroism titration for Zn-induced dimerization/aggregation; type: physicochemical; conditions: CD, 0-50 μM Hist-5 with 250 μM ZnCl2, PPB (198 nm) or 98% TFE (222 nm), 25 °C; ellipticity linear up to 50 μM
C. albicans = assay: Two-dimensional broth microdilution checkerboard assay; type: cell-based, Candida albicans SC5314

Compound: O=C(O)CN(CCN(CC(=O)O)CC(=O)O)CC(=O)O [EDTA, ethylenediaminetetraacetic acid]
- PI uptake into the cytosol (C. albicans cells [1]; cells treated with EDTA and PI only, no peptide (Figure S14)): not observed

Compound: Cc1ccc(S(=O)(=O)Nc2cc(OCC(=O)O)cc3ccc(C)nc23)cc1 [ZQ, 2-methyl-8-(toluene-p-sulfonamido)-6-quinolyloxyacetic acid]
- membrane permeability (C. albicans cells [2]): poor membrane permeability

Compound: DSHAKRHHGYKRKFHEKHHSHRGY [Hist-5, Histatin-5]
- membrane activity on hyphae (PI leakage) (C. albicans hyphae; 12.5 μM Hist-5, 7.5 μM PI, with Zn^2+ supplementation): protective effect against Hist-5-induced membrane disruption
- membrane activity on hyphae (PI leakage) (C. albicans hyphae; 12.5 μM Hist-5 alone, 7.5 μM PI, 5 min, RT, PPB): able to permeabilize the cell membrane
- membrane disruption (PI leakage) (C. albicans cells [1]; no added Zn^2+): allows leakage of PI into the cytosol
- membrane disruption (PI leakage) (C. albicans cells [1]; one or more molar equivalents of Zn^2+): did not cause dye leakage
- membrane disruption (PI leakage) (C. albicans cells [1]; submolar equivalents of Zn^2+): internalization of PI
- Zn-induced peptide dimerization/aggregation [3]: dimerization/aggregation is not occurring
- effect of Zn^2+ on fungicidal activity (C. albicans; Zn^2+ concentration surpassing the Hist-5 concentration (Figure S9)): switched from promoting Hist-5 fungicidal activity to inhibiting it
- effect of Zn^2+ supplementation on peptide activity (C. albicans; sub-inhibitory concentrations of Hist-5, strongest at 1:2 Zn^2+ to peptide (Figure S9)): increase in peptide activity
